From ChEMBL document CHEMBL4043223, “Structure-activity relationship study of small molecule inhibitors of the DEPTOR-mTOR interaction” (Bioorg Med Chem Lett, 2017) come the findings set out here.

Activity calls are given as the source filed them. The calls are words filed in the database; no cut-off is given here.

Series [1] has as its target DEP domain-containing mTOR-interacting protein (Homo sapiens) (UniProt Q8TB45). In words: Inhibition of mTOR binding to DEPTOR in human RPMI8226 cells assessed as increase in mTORC1-associated 4E-BP1 phosphorylation by Western blot analysis. It is filed as cell-based. On the technique in general: In western blotting, separated proteins are transferred to a membrane and probed.

The target is the same in series [2]. In words: Inhibition of mTOR binding to DEPTOR in human RPMI8226 cells assessed as increase in mTORC2-associated AKT phosphorylation at S473 residue by Western blot analysis. It counts as cell-based.
Series [3] has the same target. Nature of the series: Inhibition of mTOR binding to DEPTOR in human RPMI8226 cells assessed as increase in mTORC1-associated p70 phosphorylation at 1 uM after 6 hrs by Western blot analysis. It is filed as cell-based. The procedure, abridged: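 8226 cells exposed 6 h to compound, DMSO in untreated controls. Lysates run on 12.5% SDS-PAGE, transferred to PVDF, probed for phospho- and total p70. Densitometric phospho/total ratio expressed as fold versus parent compound B set at 1; mean ± SD, n = 4.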

The subject of series [4] is RPMI-8226. In words: Cytotoxicity against RAPTOR knockdown human RPMI8226 cells at 0.12 to 1 uM after 48 hrs by MTT assay. It is filed as functional, cell-based. In short, it runs like this: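 8226 cells infected with lentivirus carrying shRAPTOR or control shSCRAMBLE, knockdown confirmed by immunoblot. Cells then incubated with increasing compound concentrations; MTT read-out after 48 h, formazan at 570 nm, as % of DMSO control.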

Series [5] deals with RPMI-8226. In words: Induction of apoptosis in human RPMI8226 cells assessed as caspase3 activation at 0.12 to 2 uM after 48 hrs by cytofix/cytoperm staining based flow cytometry. It is filed as functional, cell-based. In short, it runs like this:
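Caspase-3 flow cytometry 48 h after drug exposure of 8226 cells. 10^6 cells washed in PBS, fixed and permeabilized in cytofix/cytoperm, stained 30 min with PE-conjugated anti-active-caspase-3 (1:5 dilution). % apoptosis = drug-treated minus DMSO-control positives; mean ± SD, n = 4.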

The species entered for series [6] is Homo sapiens. In words: Activation of mTORC1 in DEPTOR knockdown human RPMI8226 cells assessed as increase in p70 phosphorylation. The procedure, abridged: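 DEPTOR silenced in 8226 cells by shRNA lentivirus, with shScramble-transfected cells as control. Cells drug-treated, then p70 phosphorylation assessed by immunoblot.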
Series [7] addresses DEP domain-containing mTOR-interacting protein (Homo sapiens) (UniProt Q8TB45). In words: Inhibition of mTOR binding to DEPTOR in human RPMI8226 cells assessed as increase in mTORC1-associated p70 phosphorylation at […] after 6 hrs by Western blot analysis. It counts as cell-based.
Series [8] relates to Mus musculus. In words: Toxicity in mouse xenografted with human RPMI8226 cells assessed as effect on platelet level at 20 mg/kg, ip administered daily for 3 days measured post last dose. It is filed as organism-based. The following applies: in vivo, 72 h. In short, it runs like this: (§1)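 Immunodeficient mice inoculated subcutaneously with 8226 myeloma cells. Once tumors reached 500 mm3, daily treatment at 20 mg/kg was started.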

The test system of series [9] is MM1.S. In words: Cytotoxicity against human MM1S cells after 48 hrs by MTT assay. It is filed as functional, cell-based. In short, it runs like this: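 MM1.S myeloma cells (DEPTOR-over-expressing) in 48 h MTT: 1–2 × 10^4 cells per well, graded compound concentrations, formazan at 570 nm. Quadruplicate wells; survival as % of DMSO control; IC50 derived from the concentration range.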
In general terms: Tetrazolium assays rely on reduction of a dye to a coloured formazan, in cell work by metabolically active cells.

Series [10] deals with DEP domain-containing mTOR-interacting protein (Homo sapiens) (UniProt Q8TB45). Nature of the series: Inhibition of DEPTOR in human RPMI8226 cells assessed as upregulation of mTORC1-dependant p21 expression at 0.5 to 2 uM after 6 hrs by Western blot analysis. It counts as cell-based.
Series [11] in a line: Therapeutic index, ratio of IC50 for PBL (unknown origin) to IC50 for human RPMI8226 cells. In short, it runs like this: (§2)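 Normal peripheral blood lymphocytes tested head-to-head with 8226 myeloma cells in 48 h MTT assays. […] Therapeutic index = IC50(PBL)/IC50(8226).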
Series [12] has as its target DEP domain-containing mTOR-interacting protein (Homo sapiens) (UniProt Q8TB45). Nature of the series: Inhibition of mTOR binding to DEPTOR in human RPMI8226 cells assessed as decrease in AKT phosphorylation at […] residue by Western blot analysis. It is filed as cell-based.
The subject of series [13] is RPMI-8226. Nature of the series: Cytotoxicity against human RPMI8226 cells after 48 hrs in presence of mTOR inhibitor pp242 by MTT assay. It is filed as functional, cell-based.
The test system of series [14] is RPMI-8226. In words: Cytotoxicity against human RPMI8226 cells after 48 hrs by MTT assay. It is filed as functional, cell-based. The following applies: RPMI-8226, 48 h. The procedure, abridged: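 MTT in RPMI-8226 cells: 1–2 × 10^4 cells per well in complete medium, exposed 48 h to a range of compound concentrations. MTT reduction to formazan read at 570 nm. Quadruplicate wells per group; OD given as % of DMSO-only control set at 100%. IC50 taken from the concentration series.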

Series [15] relates to RPMI-8226. In words: Induction of apoptosis in human RPMI8226 cells assessed as caspase3 activation in presence of mTOR inhibitor pp242 by cytofix/cytoperm staining based flow cytometry. It is filed as functional, cell-based. In general terms: A flow cytometer gives signals particle by particle.
Series [16] has as its system Mus musculus. In words: Toxicity in mouse xenografted with human RPMI8226 cells assessed as effect on RBC level at 20 mg/kg, ip administered daily for 3 days measured post last dose. It is filed as organism-based. The following applies: in vivo, 72 h. In short, it runs like this:
as §1

Series [17] deals with Mus musculus. In words: Toxicity in mouse xenografted with human RPMI8226 cells assessed as effect on WBC level at 20 mg/kg, ip administered daily for 3 days measured post last dose. It counts as organism-based. The following applies: in vivo, 72 h. In short, it runs like this:
as §1

Series [18] has as its system RPMI-8226. Nature of the series: Anti-tumor activity against human RPMI8226 cells xenografted in mouse assessed as reduction in tumor growth at 20 mg/kg, ip administered daily for 3 days measured post last dose. It counts as functional, organism-based. The procedure, abridged:
as §1

Series [19] concerns the target DEP domain-containing mTOR-interacting protein (Homo sapiens) (UniProt Q8TB45). Nature of the series: Inhibition of mTOR binding to DEPTOR in human RPMI8226 cells at 0.5 uM treated 6 hrs followed by DEPTOR immunoprecipitation by immunoblotting analysis. It counts as cell-based. The procedure, abridged: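 Co-immunoprecipitation: 8226 cells treated 6 h with DMSO or 0.5 µM compound. DEPTOR immunoprecipitated; precipitates immunoblotted for DEPTOR and bound mTOR.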

Series [20] has as its system PBL. In words: Cytotoxicity against PBL (unknown origin) after 48 hrs by MTT assay. It is filed as cell-based. In short, it runs like this:
as §2

Series [21] concerns the target DEP domain-containing mTOR-interacting protein (Homo sapiens) (UniProt Q8TB45). Nature of the series: Inhibition of mTOR binding to DEPTOR in human RPMI8226 cells assessed as increase in mTORC1-associated S6 phosphorylation by Western blot analysis. It counts as cell-based.
Series [22] shares this target. In words: Inhibition of mTOR binding to DEPTOR in human RPMI8226 cells assessed as increase in mTORC2-associated SGK phosphorylation by Western blot analysis. It counts as cell-based.

DEP domain-containing mTOR-interacting protein (Homo sapiens), sequence (Q8TB45 whole entry, the tested form may be a part): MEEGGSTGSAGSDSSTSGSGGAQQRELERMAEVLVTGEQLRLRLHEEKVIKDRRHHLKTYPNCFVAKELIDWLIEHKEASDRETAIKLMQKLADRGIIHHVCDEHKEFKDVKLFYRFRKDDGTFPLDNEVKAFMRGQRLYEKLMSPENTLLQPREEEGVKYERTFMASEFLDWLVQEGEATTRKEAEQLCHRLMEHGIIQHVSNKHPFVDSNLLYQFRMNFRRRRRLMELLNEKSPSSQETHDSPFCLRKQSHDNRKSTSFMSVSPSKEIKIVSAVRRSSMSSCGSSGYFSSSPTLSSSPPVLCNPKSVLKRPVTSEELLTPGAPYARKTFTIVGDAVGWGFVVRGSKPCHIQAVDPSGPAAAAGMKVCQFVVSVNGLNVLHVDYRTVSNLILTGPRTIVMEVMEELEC

As for `FC(F)(F)c1cccc(NN=C2C(Cl)=C(Cl)C(Cl)=C2Cl)c1`, the inhibition entry in [1], in [2], in series [3], in series [7], in [10] and in [12] was “Active” throughout. Moreover, the inhibition entry in series [19], in series [21] and in series [22] was “Active” each time. For the same molecule, the outcome in series [4], in series [6], in series [13] and in series [15] was inactive. Further, the result in series [5] and in series [18] was Active. In addition, the Activity entry in series [8], in series [16] and in series [17] was “Non-Toxic” each time. Besides, the IC50 – broadly, the concentration at which inhibition is half-maximal – in [9] was 1000 nM; in series [14], 110 to 170 nM; in series [20], 15000 nM. Also, the “Ratio IC50” value in series [11] was determined as 136.
